Reference: ChEMBL document CHEMBL1159067, “Benzimidazole- and indole-substituted 1,3'-bipyrrolidine benzamides as histamine H3 receptor antagonists” (Bioorg Med Chem Lett, 2010)
In brackets after ≈: the same amount, converted by molar mass. Activity calls are given as the source filed them. No cut-off for these calls is given here.

Key:
[1] = Aqueous solubility at pH 3.1; format: physicochemical; settings: aqueous medium
Caco-2 = assay: Ratio of permeability across basolateral to apical side over apical to basolateral side of human Caco-2 cell membrane
Histamine H3 receptor [2] = biological target: Histamine H3 receptor (Homo sapiens, UniProt Q9Y5N1); assay: Displacement of [3H](R)-alpha-methylhistamine from human cloned histamine H3 receptor expressed in HEK293T cells by liquid scintillation spectrometry; format: cell-based, HEK-293T
Chain of Histamine H3 receptor (Homo sapiens, UniProt Q9Y5N1) (Q9Y5N1 whole entry): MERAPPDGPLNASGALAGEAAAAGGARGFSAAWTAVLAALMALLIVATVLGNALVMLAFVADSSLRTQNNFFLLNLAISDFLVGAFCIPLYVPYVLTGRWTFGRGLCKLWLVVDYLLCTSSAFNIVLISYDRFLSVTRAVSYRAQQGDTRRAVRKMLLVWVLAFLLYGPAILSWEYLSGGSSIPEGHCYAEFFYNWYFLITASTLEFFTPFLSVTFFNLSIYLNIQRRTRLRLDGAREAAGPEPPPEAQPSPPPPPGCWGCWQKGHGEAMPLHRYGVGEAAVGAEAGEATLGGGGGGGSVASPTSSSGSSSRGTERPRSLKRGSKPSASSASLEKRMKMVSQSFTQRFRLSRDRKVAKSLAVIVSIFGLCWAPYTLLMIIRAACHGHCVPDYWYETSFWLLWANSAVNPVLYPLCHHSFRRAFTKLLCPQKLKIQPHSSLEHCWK

[3] = Permeability across apical to basolateral side of human Caco-2 cell membrane; format: ADME, cell-based; settings: read-out: permeability
[4] = Permeability by PAMPA; format: ADME; settings: read-out: permeability
Method in brief: (§1)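 Passive permeability was measured by PAMPA, or by its blood–brain barrier variant PAMPA–BBB. Each gives effective permeability in units of 10^-6 cm/s.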

[5] = Blood-brain barrier permeability by PAMPA-BBB assay; format: ADME; method in brief: as §1
Rattus norvegicus [6] = assay: Decrease in (R)-alpha-methylhistamine-induced water intake in rat at 30 mg/kg, ip; format: functional, organism-based; set-up: dose 30 mg/kg
Method in brief: (§2)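 Water intake was induced in rats by the H3R agonist (R)-α-methylhistamine, which acts via central H3R. Antagonist was dosed ip. Significance was p <0.05 versus vehicle and versus (R)-α-methylhistamine alone.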

[7] = Volume of distribution at steady state in rat at 2 mg/kg, iv; format: ADME, organism-based; set-up: dose 2 mg/kg, route intravenous; settings: in vivo, read-out: Vdss
Rattus norvegicus [8] = assay: Reversal of delay-induced retention deficit behavior in ip dosed rat assessed as differential novel and familiar object recognition; format: functional; settings: read-out: MED
Method in brief: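 Rats received test compound ip at 0.1, 0.3, 1 or 3 mg/kg, or vehicle, before the learning trial. Exploration of the novel and familiar objects was then scored. Groups were compared with vehicle, with significance at p <0.03 and p <0.005.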

[9] = Tmax in rat at 10 mg/kg, po; format: ADME, organism-based; set-up: dose 10 mg/kg, route oral; settings: in vivo
[10] = Tmax in rat brain at 30 mg/kg, ip; format: ADME, organism-based; set-up: dose 30 mg/kg, route intraperitoneal
Histamine H3 receptor [11] = biological target: Histamine H3 receptor (Rattus norvegicus, UniProt Q9QYN8); assay: Binding affinity to rat histamine H3 receptor
Chain of Histamine H3 receptor (Rattus norvegicus, UniProt Q9QYN8) (Q9QYN8 whole entry): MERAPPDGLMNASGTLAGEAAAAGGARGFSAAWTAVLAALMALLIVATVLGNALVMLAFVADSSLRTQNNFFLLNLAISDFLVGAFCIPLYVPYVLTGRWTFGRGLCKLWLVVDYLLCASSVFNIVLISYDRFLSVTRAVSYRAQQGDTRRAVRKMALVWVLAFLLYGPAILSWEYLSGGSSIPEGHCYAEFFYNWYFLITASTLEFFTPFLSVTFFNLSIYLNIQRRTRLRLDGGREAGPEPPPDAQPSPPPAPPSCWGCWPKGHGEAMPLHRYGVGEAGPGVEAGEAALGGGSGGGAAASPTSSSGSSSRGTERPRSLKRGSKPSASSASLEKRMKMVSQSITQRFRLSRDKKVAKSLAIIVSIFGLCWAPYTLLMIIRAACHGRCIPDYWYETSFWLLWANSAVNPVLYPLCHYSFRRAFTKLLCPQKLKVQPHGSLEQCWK

[12] = AUC in rat brain at 30 mg/kg, ip; format: ADME, organism-based; set-up: dose 30 mg/kg, route intraperitoneal
[13] = Fraction unbound in rat brain at 30 mg/kg, ip; format: ADME, organism-based; set-up: dose 30 mg/kg, route intraperitoneal
Rattus norvegicus [14] = assay: Decrease in (R)-alpha-methylhistamine-induced water intake in rat at 10 mg/kg, ip; format: functional, organism-based; set-up: dose 10 mg/kg; method in brief: as §2
[15] = Plasma clearance in rat at 2 mg/kg, iv; format: ADME, organism-based; set-up: dose 2 mg/kg, route intravenous
[16] = Cmax in rat brain at 30 mg/kg, ip; format: ADME, organism-based; set-up: dose 30 mg/kg, route intraperitoneal
[17] = Cmax in rat plasma at 30 mg/kg, ip; format: ADME, organism-based; set-up: dose 30 mg/kg, route intraperitoneal
[18] = AUC in rat plasma at 30 mg/kg, ip; format: ADME, organism-based; set-up: dose 30 mg/kg, route intraperitoneal
[19] = Tmax in rat plasma at 30 mg/kg, ip; format: ADME, organism-based; set-up: dose 30 mg/kg, route intraperitoneal
[20] = AUC in rat at 10 mg/kg, po; format: ADME, organism-based; set-up: dose 10 mg/kg, route oral; settings: plasma
[21] = Half life in rat at 10 mg/kg, po; format: ADME, organism-based; set-up: dose 10 mg/kg, route oral; settings: in vivo
[22] = Cmax in rat at 10 mg/kg, po; format: ADME, organism-based; set-up: dose 10 mg/kg, route oral; settings: in vivo
[23] = Oral bioavailability in rat at 10 mg/kg; format: ADME, organism-based; settings: in vivo
[24] = Ratio of AUC in rat brain to plasma at 30 mg/kg, ip; format: ADME, organism-based; set-up: dose 30 mg/kg, route intraperitoneal; settings: brain and plasma
Method in brief: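 Rats given a single 30 mg/kg intraperitoneal injection. Brain and plasma exposure were measured, with Cmax and Tmax recorded for each. The ratio is brain AUC (h ng/mL) divided by plasma AUC.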

[25] = Tmax in rat plasma at 10 mg/kg, ip; format: ADME, organism-based; set-up: dose 10 mg/kg, route intraperitoneal
[26] = AUC in rat plasma at 10 mg/kg, ip; format: ADME, organism-based; set-up: dose 10 mg/kg, route intraperitoneal
[27] = Tmax in rat brain at 10 mg/kg, ip; format: ADME, organism-based; set-up: dose 10 mg/kg, route intraperitoneal
[28] = AUC in rat brain at 10 mg/kg, ip; format: ADME, organism-based; set-up: dose 10 mg/kg, route intraperitoneal
[29] = Cmax in rat plasma at 10 mg/kg, ip; format: ADME, organism-based; set-up: dose 10 mg/kg, route intraperitoneal
[30] = Fraction unbound in rat brain at 10 mg/kg, ip; format: ADME, organism-based; set-up: dose 10 mg/kg, route intraperitoneal
[31] = Cmax in rat brain at 10 mg/kg, ip; format: ADME, organism-based; set-up: dose 10 mg/kg, route intraperitoneal

SMILES | solubility [1] | Ki (Histamine H3 receptor [2]) | Papp [4] | pBBB [5] | further results
O=C(c1ccc(Cn2ccc3cccc(Cl)c32)cc1)N1CC[C@H](N2CCCC2)C1 | 18 µg/mL (≈ 44.1 µM) | 2.5 nM | 6.5 ×10⁻⁶ cm/s | 7 ×10⁻⁶ cm/s | Activity (Rattus norvegicus [6]): Active; Vd [7]: 7.3 L/kg; minimal effective dose (Rattus norvegicus [8]): 0.3 mg/kg; Tmax [9]: 1.2 h; Tmax [10]: 0.5 h; Ki (Histamine H3 receptor [11]): 21.7 nM; AUC [12]: 15000 ng·h/mL; fraction unbound [13]: 0.035; Activity (Rattus norvegicus [14]): Active; clearance [15]: 112 mL/min/kg; Cmax [16]: 16 µM; Cmax [17]: 1090 ng/mL; AUC [18]: 2180 ng·h/mL; Tmax [19]: 0.5 h; AUC [20]: 63 ng·h/mL; half-life [21]: 1.9 h; Cmax [22]: 22 ng/mL; bioavailability [23]: 5%; Kp [24]: 6.9
O=C(c1ccc(Cn2cnc3ccccc32)cc1)N1CC[C@H](N2CCCC2)C1 | 51 µg/mL (≈ 136 µM) |  | 0.3 ×10⁻⁶ cm/s | 3.7 ×10⁻⁶ cm/s | Tmax [25]: 1 h; AUC [26]: 1040 ng·h/mL; Tmax [27]: 1 h; Vd [7]: 3.6 L/kg; Tmax [9]: 0.4 h; AUC [28]: 231 ng·h/mL; Cmax [29]: 388 ng/mL; clearance [15]: 56 mL/min/kg; fraction unbound [30]: 0.138; AUC [20]: 2740 ng·h/mL; Cmax [31]: 0.245 µM; half-life [21]: 1.3 h; Cmax [22]: 1750 ng/mL; bioavailability [23]: 93%
O=C(c1cccc(Cn2cnc3ccccc32)c1)N1CCC(N2CCCC2)C1 (stereo unspecified) |  | 400 nM |  |  | 
O=C(c1ccc(Cn2ccc3cc(Cl)ccc32)cc1)N1CC[C@H](N2CCCC2)C1 | 10 µg/mL (≈ 24.5 µM) | 130 nM | 7.8 ×10⁻⁶ cm/s | 8.1 ×10⁻⁶ cm/s | 
O=C(c1ccc(Cn2ccc3ccc(Cl)cc32)cc1)N1CC[C@H](N2CCCC2)C1 | 13 µg/mL (≈ 31.9 µM) | 150 nM | 7.3 ×10⁻⁶ cm/s | 8.6 ×10⁻⁶ cm/s | 
O=C(c1ccc(Cn2ccc3ccccc32)cc1)N1CC[C@H](N2CCCC2)C1 | 28 µg/mL (≈ 75 µM) | 15 nM | 8.3 ×10⁻⁶ cm/s | 9.4 ×10⁻⁶ cm/s | 
O=C(c1ccccc1Cn1cnc2ccccc21)N1CCC(N2CCCC2)C1 (stereo unspecified) |  | 4000 nM |  |  | 

The next lines start with results.

solubility [1] | Ki (Histamine H3 receptor [2]) | Papp [4] | pBBB [5] | SMILES | further results
> 100 µg/mL | 100 nM | 4.4 ×10⁻⁶ cm/s | 9.4 ×10⁻⁶ cm/s | CN(C)C1CCN(C(=O)c2ccc(Cn3c(-c4ccccc4)nc4ccccc43)cc2)C1 (stereo unspecified) | Ratio (Caco-2): 1.3; Papp A→B [3]: 84.9 ×10⁻⁶ cm/s
 | 65 nM |  |  | CN(C)[C@H]1CCN(C(=O)c2ccc(Cn3c(-c4ccccc4)nc4ccccc43)cc2)C1 | 
 | 17 nM |  |  | Cc1nc2ccccc2n1Cc1ccc(C(=O)N2CCC(N(C)C)C2)cc1 (stereo unspecified) | 
 | 1200 nM |  |  | CN(CCO)C1CCN(C(=O)c2ccc(Cn3c(-c4ccccc4)nc4ccccc43)cc2)C1 (stereo unspecified) | 
 | 235 nM |  |  | CN(C)C1CCN(C(=O)c2ccc(Cn3c(-c4ccccn4)nc4ccccc43)cc2)C1 (stereo unspecified) | 
 | 10 nM |  |  | O=C(c1ccc(Cn2c(-c3ccccc3)nc3ccccc32)cc1)N1CCC(N2CCCC2)C1 (stereo unspecified) | 
 | 390 nM |  |  | CN(C)C1CCN(C(=O)c2ccc(Cn3cnc4ccccc43)cc2)C1 (stereo unspecified) | 
32 µg/mL (≈ 82.4 µM) |  | 0.3 ×10⁻⁶ cm/s | 4 ×10⁻⁶ cm/s | Cc1nc2ccccc2n1Cc1ccc(C(=O)N2CC[C@H](N3CCCC3)C2)cc1 | 
 | 91 nM |  |  | CCN(C)C1CCN(C(=O)c2ccc(Cn3c(-c4ccccc4)nc4ccccc43)cc2)C1 (stereo unspecified) | 
 | 440 nM |  |  | CN(C)[C@@H]1CCN(C(=O)c2ccc(Cn3c(-c4ccccc4)nc4ccccc43)cc2)C1 | 
